Measured values published in ChEMBL document CHEMBL4732089, “Novel σ antagonists designed for tumor therapy: Structure - activity relationships of aminoethyl substituted cyclohexanes” (Eur J Med Chem, 2021).
Activity calls are given as the source filed them. The calls are words filed in the database; no cut-off is given here.

Experiments:
[1] = target: Sigma non-opioid intracellular receptor 1 (Cavia porcellus, UniProt Q60492); experiment: Displacement of [3H]-pentazocine from sigma1 receptor in guinea pig brain membrane incubated for 120 mins by liquid scintillation counting method; assay type: cell membranes
[2] = target: T1, Sigma intracellular receptor 2 (Rattus norvegicus, UniProt Q5U3Y7); experiment: Displacement of [3H]-di-o-tolylguanidine from sigma2 receptor in rat liver membrane incubated for 120 mins by liquid scintillation counting method relative to control; assay type: cell membranes
T1 sequence (Q5U3Y7 whole entry): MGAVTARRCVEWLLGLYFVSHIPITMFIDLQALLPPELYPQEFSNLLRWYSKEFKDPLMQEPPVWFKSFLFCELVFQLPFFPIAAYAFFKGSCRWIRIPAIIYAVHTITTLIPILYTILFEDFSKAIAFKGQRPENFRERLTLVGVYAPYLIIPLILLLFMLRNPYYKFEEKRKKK
Outline: (§1)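 Competitive binding with [3H]di-o-tolylguanidine on rat liver membranes. Single-concentration values are % inhibition of radioligand binding at 1 µM test compound. Ki values are n = 3 (±SEM), except low-affinity compounds, which were measured once.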

[3] = target: T2, Sigma intracellular receptor 2 (Rattus norvegicus) (UniProt Q5U3Y7); experiment: Displacement of [3H]-di-o-tolylguanidine from sigma2 receptor in rat liver membrane at 1 uM incubated for 120 mins by liquid scintillation counting method relative to control; assay type: cell membranes; outline: as §1
T2 sequence (whole entry): T1 sequence (Q5U3Y7 whole entry)

Sus scrofa = species: Sus scrofa; experiment: Displacement of [3H]-MK-801 from NMDA receptor PCP binding site in pig brain cortex at 1 uM incubated for 150 mins by liquid scintillation counting method relative to control; assay type: tissue-based
DU-145 = experiment: Antiproliferative activity against human DU145 cells assessed as reduction in cell viability at 10 uM incubated for 72 hrs by SRB assay; assay type: functional, cell-based
Outline: (§2)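 Cells from ATCC were grown in RPMI 1640 with 10% FBS, glutamine and penicillin-streptomycin. Seeding was 1×10^3 (lung) or 2×10^3 (prostate) cells/well. After 24 h, compounds were added at 10 µM for 72 h. Cells were fixed with 10% TCA and stained with sulforhodamine B for 30 min. Dye was solubilized in Tris base and OD read at 510 nm. Results are expressed as % of DMSO-treated cells.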

[4] = Selectivity for sigma1 receptor in guinea pig brain membrane over sigma2 receptor in rat liver membrane; assay type: cell membranes
[5] = Metabolic stability in mouse liver microsomes assessed as parent compound remaining measured after 90 mins in presence of NADPH
[6] = n-octanol/aqueous buffer distribution coefficient, log D of compound at pH 7.4 by LC-MS analysis; assay type: physicochemical
Outline: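 Micro shake-flask method using 20 mM MOPS buffer pH 7.4 and n-octanol, mutually pre-saturated for 24 h. DMSO was kept below 1%. Three buffer:octanol volume ratios (1:1, 1:2, 2:1) were each run three times (n = 9). Tubes were vortexed 2 min and centrifuged 10 min at 20 °C. The aqueous layer was quantified by LC-MS against a matrix-matched calibration, and logD calculated from that concentration.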

[7] = Drug metabolism in mouse liver microsomes assessed as metabolite 2-((1R,3S)-3-phenylcyclohexyl)ethanamine formation measured after 90 mins in presence of NADPH by LC-MS analysis; assay type: ADME, Microsome; details: 1.5 h
Outline: (§3)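 Incubation with mouse liver microsomes and NADPH for 90 min at 37 °C. Metabolites were identified by LC-MS with collision-induced dissociation.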

[8] = Drug metabolism in mouse liver microsomes assessed as metabolite 4-((1S,3R)-3-(2-(benzylamino)ethyl)cyclohexyl)benzene-1,2-diol formation measured after 90 mins in presence of NADPH by LC-MS analysis; assay type: ADME, Microsome; details: 1.5 h; outline: as §3
PC-3 = experiment: Antiproliferative activity against human PC-3 cells assessed as reduction in cell viability at 10 uM incubated for 72 hrs by SRB assay; assay type: functional, cell-based
Outline: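 PC3 prostate cancer cells grown adherent in RPMI 1640 with 2% glutamine, 10% FBS and 1% penicillin-streptomycin. Seeded at 2 × 10^3 cells/well; compound added at 10 µM 24 h later for 72 h. Cells fixed in 10% TCA, stained with sulforhodamine B 30 min, washed with 1% acetic acid, dye solubilised in Tris base, OD read at 510 nm; viability given as % of DMSO-treated cells.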

[9] = target: Sigma non-opioid intracellular receptor 1 (Rattus norvegicus) (UniProt Q9R0C9); experiment: Agonist activity at sigma1 receptor in rat PC12 cells assessed as reduction in KCl-induced Ca2+ influx at 10 nM measured after 30 mins by Fura2AM dye based fluorescence microscopic analysis; assay type: cell-based; details: PC-12
Outline: (§4)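 Single PC12 cells loaded with 0.5 µM fura-2-AM plus 0.01% Pluronic F-127, 30 min, 37 °C, in HEPES saline pH 7.4 (138 mM NaCl, 6 mM KCl, 2 mM CaCl2). Cells were then washed 30 min and perfused. Test compounds were at 10 nM, and Ca2+ influx was triggered with KCl. Excitation was at 340/380 nm and emission at 510 nm. The F340/F380 ratio was calibrated with KD 224 nM. 10–20 cells per slide, ≥5 independent experiments.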

[10] = target: Sigma non-opioid intracellular receptor 1 (Rattus norvegicus) (UniProt Q9R0C9); experiment: Antagonist activity at sigma1 receptor in rat PC12 cells assessed as reduction in opipramol activity by measuring increase in Ca2+-influx at 10 nM measured after 30 mins in presence of KCl by Fura2AM dye based fluorescence microscopic analysis relative to control; assay type: cell-based; parameters: scale not given: the % may be the effect or the level left; outline: as §4
NCI-H522 = experiment: Antiproliferative activity against human NCI-H522 cells assessed as reduction in cell viability at 10 uM incubated for 72 hrs by SRB assay; assay type: functional, cell-based; outline: as §2
CWR22R = experiment: Antiproliferative activity against human 22Rv1 cells assessed as reduction in cell viability at 10 uM incubated for 72 hrs by SRB assay; assay type: functional, cell-based; outline: as §2
NCI-H358 = experiment: Antiproliferative activity against human NCI-H358 cells assessed as reduction in cell viability at 10 uM incubated for 72 hrs by SRB assay; assay type: functional, cell-based; outline: as §2
NCI-H441 = experiment: Antiproliferative activity against human NCI-H441 cells assessed as reduction in cell viability at 10 uM incubated for 72 hrs by SRB assay; assay type: functional, cell-based; outline: as §2

Sequence of Sigma non-opioid intracellular receptor 1 (Q60492 whole entry): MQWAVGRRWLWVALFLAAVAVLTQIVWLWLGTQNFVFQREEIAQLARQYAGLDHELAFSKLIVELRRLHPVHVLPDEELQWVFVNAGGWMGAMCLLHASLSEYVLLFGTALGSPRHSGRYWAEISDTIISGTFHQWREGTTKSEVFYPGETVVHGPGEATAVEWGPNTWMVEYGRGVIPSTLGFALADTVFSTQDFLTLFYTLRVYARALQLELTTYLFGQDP
Sequence of Sigma non-opioid intracellular receptor 1 (Rattus norvegicus) (Q9R0C9 whole entry, the tested form may be a part): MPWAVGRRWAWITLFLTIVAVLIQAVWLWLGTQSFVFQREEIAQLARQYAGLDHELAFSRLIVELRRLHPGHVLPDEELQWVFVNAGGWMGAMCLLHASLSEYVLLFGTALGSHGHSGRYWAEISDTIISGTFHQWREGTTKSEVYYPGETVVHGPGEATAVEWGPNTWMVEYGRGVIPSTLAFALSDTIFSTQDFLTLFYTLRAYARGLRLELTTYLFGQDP

| Compound | Ki [1] [nM] | Ki [2] [nM] | inhibition (Sus scrofa) [%] | Activity (DU-145) | further results |
| --- | --- | --- | --- | --- | --- |
| CN(C)CC[C@H]1CCC[C@@H](c2ccccc2)C1 | 10 | 156 |  |  |  |
| c1ccc(CNCC[C@@H]2CCC[C@@H](c3ccccc3)C2)cc1 [listing 1 of 2 here] | 1.8 | 57 |  |  |  |
| NCC[C@@H]1CCC[C@@H](c2ccccc2)C1 | 43 |  | 15 |  | inhibition [3]: 43% |
| CN(C)CC[C@@H]1CCC[C@H](c2ccccc2)C1 | 14 | 76 |  |  |  |
| c1ccc(CNCC[C@H]2CCC[C@@H](c3ccccc3)C2)cc1 | 1.3 | 47 |  | Active | Selectivity ratio [4]: 35 |
| NCC[C@H]1CCC[C@@H](c2ccccc2)C1 | 138 |  | 14 |  | inhibition [3]: 24% |
| c1ccc(CNCC[C@@H]2CCC[C@H](c3ccccc3)C2)cc1 [listing 1 of 2 here] | 0.61 | 49 |  |  | remaining at 1.5 h [5]: 43%; logD [6]: 3.23; Drug metabolism [7]: Metabolite_Detected; Drug metabolism [8]: Metabolite_Detected |
| NCC[C@@H]1CCC[C@H](c2ccccc2)C1 | 167 |  | 11 |  | inhibition [3]: 38% |
| c1ccc(CNCC[C@H]2CCC[C@H](c3ccccc3)C2)cc1 | 1.4 | 46 |  | inactive | logD [6]: 3.34; Selectivity ratio [4]: 35 |
| NCC[C@H]1CCC[C@H](c2ccccc2)C1 | 603 |  | 31 |  | inhibition [3]: 60% |
| CCCN(CCC)CCc1ccc(OC)c(OCCc2ccccc2)c1 |  |  |  |  | Activity (PC-3): Active |
| c1ccc(CNCC[C@@H]2CCC[C@@H](c3ccccc3)C2)cc1 [listing 2 of 2 here] |  |  |  | inactive | Selectivity ratio [4]: 35 |
| c1ccc(CNCC[C@@H]2CCC[C@H](c3ccccc3)C2)cc1 [listing 2 of 2 here] |  |  |  | Active |  |
| CN(C)CCC1CCCC(c2ccccc2)C1 (mixture of isomers) | 4.2 | 115 | 25 |  |  |
| c1ccc(CCCCNCCC2CCCC(c3ccccc3)C2)cc1 (mixture of isomers) | 3 | 93 | 11 |  |  |
| c1ccc([C@@H]2CCC[C@@H](CCN3CCCC3)C2)cc1 (relative stereo) | 2 | 33 | 28 |  | Activity [9]: inactive; Activity ([10]; PC-12, filed as antagonist): 100% |
| c1ccc(CNCC[C@@H]2CCC[C@@H](c3ccccc3)C2)cc1 (relative stereo) [listing 1 of 2 here] | 2.4 | 268 |  |  |  |
| c1ccc([C@H]2CCC[C@@H](CCN3CCCC3)C2)cc1 (relative stereo) | 3.6 | 61 | 36 |  |  |
| c1ccc([C@H]2CCC[C@H](CCN3CCN(c4ccccc4)CC3)C2)cc1 (relative stereo) | 13 | 144 | 0 | inactive |  |
| c1ccc(CNCC[C@@H]2CCC[C@H](c3ccccc3)C2)cc1 (relative stereo) [listing 1 of 2 here] | 1.8 | 130 |  |  |  |
| c1ccc([C@H]2CCC[C@@H](CCN3CCN(c4ccccc4)CC3)C2)cc1 (relative stereo) | 16 | 118 | 0 | inactive |  |
| c1ccc(CNCC[C@@H]2CCC[C@@H](c3ccccc3)C2)cc1 (relative stereo) [listing 2 of 2 here] |  |  | 31 |  | Activity [9]: inactive; Activity ([10]; PC-12, filed as antagonist): 100% |
| c1ccc(CNCC[C@@H]2CCC[C@H](c3ccccc3)C2)cc1 (relative stereo) [listing 2 of 2 here] |  |  | 11 | Active | Activity (NCI-H522): Active; Activity [9]: inactive; Activity (CWR22R): Active; Activity (PC-3): Active; Activity ([10]; PC-12): inactive; Activity (NCI-H358): Active; Activity (NCI-H441): Active |
